Bioassay records as filed in PubChem BioAssay.
Sampled rows, rich in hits. Any-hit rate of the full collection: about 1.4%.
Tn7 DDE FP: inhibitors of Tn7 peptide binding to human fibrin DD(E) | AID 720508 | inhibition, % at 8.3 µM | 0.13% of 370,000 active | FP displacement of FITC-Tn7 peptide from fibrin DD(E); 0% = median of compound wells per plate | P02675;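 active means inhibition above the mean of compounds falling within the control limits plus 3 SD of them, cut at about 14% in these data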;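 further: 0% = plate median of compound wells and 100% = 10 µM Aha-Tn7 peptide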
Target sequence (P02675 whole entry, looked up): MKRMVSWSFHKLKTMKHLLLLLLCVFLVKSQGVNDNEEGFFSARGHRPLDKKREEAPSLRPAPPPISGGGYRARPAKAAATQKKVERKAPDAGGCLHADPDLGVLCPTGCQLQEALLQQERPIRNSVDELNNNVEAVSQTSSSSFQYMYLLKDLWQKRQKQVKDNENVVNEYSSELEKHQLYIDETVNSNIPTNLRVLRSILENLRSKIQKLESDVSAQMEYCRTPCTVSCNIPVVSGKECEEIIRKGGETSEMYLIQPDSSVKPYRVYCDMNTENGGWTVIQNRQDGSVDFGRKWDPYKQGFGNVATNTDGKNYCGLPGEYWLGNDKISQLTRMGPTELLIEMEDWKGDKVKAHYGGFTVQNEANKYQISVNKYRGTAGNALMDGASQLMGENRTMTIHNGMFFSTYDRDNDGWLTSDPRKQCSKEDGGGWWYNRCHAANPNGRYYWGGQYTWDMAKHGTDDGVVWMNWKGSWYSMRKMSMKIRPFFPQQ
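Measure: % inhibition scaled between sample-field median and high-control FP; Test system: human fibrin DD(E); Quantity: 2 µM final DD(E) protein; Doses: one dose, 8.3 µM nominal; Schedule: compound with protein 10 min, then 3 h after probe, room temperature; Detection: fluorescence polarization; Medium: Tris buffer with calcium and detergent, pH 7.8.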
Cardio protect: myocardial damage modulation in H9c2 cells | H9c2 cardiomyocytes, H2O2 injury protection, ATPLite, 2 h | protection from H2O2 cell death, % at 20 µM | 0.63% of 360,000 active;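 active means compounds giving at least 50% protection of heart cells from peroxide-induced death in the single-dose screen, raw or plate-pattern-corrected value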;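 further: 0% = DMSO wells with peroxide and 100% = DMSO wells without peroxide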
MT1-MMP act inh: MT1-MMP (human) activation inhibition. P50281. HT1080 RFP-PRO-GFP cells, GFP/RFP ratio fluorescence, overnight; percent of plate control window, DMSO zero. GFP/RFP ratio change, % at 20 µM. 0.061% of 360,000 active. AID 651647;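 active means GFP/RFP ratio change of at least 30% with cell ATP level not reduced by more than half and red fluorescence within 50% of control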
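Test system: HT1080 cells expressing an RFP-PRO-GFP fluorescent reporter construct / Compound dosing: single-point 20 µM compound, 1% DMSO / Schedule: cells overnight before dosing, compound overnight, 37 °C, 5% CO2 / Evaluation: GFP/RFP fluorescence ratio / Control set: DMSO and RFP-L50D-GFP cell wells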
H9c2 TAG inh: triacylglycerol accumulation inhibition | H9c2 cells, Nile Red lipid (TAG) fluorescence; cells loaded with 200 µM oleic acid | inhibition, % at 12.5 µM | 0.66% of 230,000 active | AID 651582;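 active means pattern-corrected inhibition of lipid staining of at least 50% with the nuclear-stain viability signal not falling by more than 50%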;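 further: 0% = DMSO wells and 100% = triacsin C control wells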
Tn6 DDE FP: inhibitors of Tn6 peptide binding to human fibrin DD(E); AID 720509; Fibrin DD(E) TRITC-Tn6 fluorescence polarization displacement; inhibition, % at 8.3 µM; 0.21% of 370,000 active; P02675;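 active means inhibition above a per-campaign cutoff: mean of compounds within control limits plus 3 SD, cut at about 15% in these data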;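 further: 0% = median of all compound wells on the plate and 100% = blocking peptide control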
DAGLB inhibitor: diacylglycerol lipase beta (human) inhibition; Q8NCG7; HEK293T DAGLB membrane lysate, EnzChek fluorogenic substrate; inhibition, % at 5.17 µM; 0.059% of 340,000 active; AID 504411; in the data active means inhibition above about 34%;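 further: 0% = enzyme with vehicle and 100% = wells lacking enzyme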
MT1-MMP act val: blocks activation of human MT1-MMP in validation testing; shares compounds with MT1-MMP act inh; HT1080 RFP-PRO-GFP cells, GFP and RFP fluorescence ratio, overnight; inhibition, % at 20 µM; 10% of 200 active; AID 652235;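 active means inhibition of at least 50% in the primary cell screen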
Tn7 DDE conf: confirmation of inhibitors of Tn7 binding to human fibrin DD(E). FP displacement of TRITC-Tn7 peptide from DD(E); 0% set at plate's compound-well median. AID 720628. shares compounds with Tn7 DDE FP. inhibition, % at 8.3 µM. 5% of 460 active;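 active means inhibition above the campaign cutoff, the mean of compounds within control limits plus 3 SD, cut at about 14% in these data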;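 further: 100% = median FP of high control wells holding Aha-Tn7 inhibitor peptide; displacers lower polarization since freed probe rises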
DDE Tn7 FP ctr: DD(E)-Tn7 binding inhibition, counter-screen | AID 720633 | inhibition, % at 8.3 µM | shares compounds with Tn7 DDE FP | 3% of 460 active | fibrin DD(E), TRITC-Tn7 probe displacement, fluorescence polarization;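 active means inhibition above the cutoff, the mean of compounds lying between the control bounds plus 3 SD of those compounds, cut at about 17% in these data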;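 further: 0% = median of compound sample wells and 100% = excess unlabeled Aha-Tn7 peptide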
Tn6 DDE ctr: DD(E)-Tn6 binding inhibition, counter-screen; 2% of 680 active; Fibrin DD(E), TRITC-Tn6 fluorescence polarization displacement; 0% = median of compound wells, not DMSO; shares compounds with Tn6 DDE FP; inhibition, % at 8.3 µM;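 active means inhibition above the mean of test compounds lying between the control limits plus 3 SD of those, cut at about 14% in these data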;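 further: 0% = median of compound wells and 100% = wells with Aha-Tn7 blocking peptide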
Tn6 DDE conf: DD(E)-Tn6 binding inhibition, FP confirmation; inhibition, % at 8.3 µM; 10% of 680 active; FP displacement of TRITC-Tn6 peptide from DD(E); 0% = per-plate median of test wells; shares compounds with Tn6 DDE FP;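 active means inhibition above the mean of compounds lying within the control limits plus 3 SD, cut at about 16% in these data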;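 further: 100% = high control wells holding a competing inhibitor peptide at 10 µM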
* hit, by the source's call.

Cc1nc2ccccc2c(=O)n1-c1ccc(-c2ccccc2)cc1 was read as Tn7 DDE FP 1, Cardio protect 5, MT1-MMP act inh -1, Tn6 DDE FP -5 and DAGLB inhibitor -4.
COc1ccc2c3c([nH]c2c1)C(C)=NCC3 was read as Tn7 DDE FP -3, Cardio protect 6, MT1-MMP act inh -18, H9c2 TAG inh -7, Tn6 DDE FP -1 and DAGLB inhibitor 6.
`COC1C(C)OC(OC2CC(C)(O)Cc3cc4c(c(O)c32)C(=O)c2c(O)cc3c(c2C4=O)OC2OC3(C)C(O)C(N(C)C)C2O)C(OC)C1(C)OC` (centres undefined) gave Tn7 DDE FP 14*, Cardio protect 3, MT1-MMP act inh -32, H9c2 TAG inh -18, Tn6 DDE FP 88*, DAGLB inhibitor -89, Tn7 DDE conf -19, DDE Tn7 FP ctr 54*, Tn6 DDE ctr -19 and Tn6 DDE conf 54*.
O=c1[nH]c2cc(Cl)ccc2n1C1CCN(Cc2ccc(-c3nc4ccc(F)cc4nc3-c3ccccc3)cc2)CC1 was read as Tn7 DDE FP 6 and Tn6 DDE FP 5.
O=c1[nH]c(=S)n(C2CC2)c(O)c1C=Nc1cccc(C(F)(F)F)c1 was read as Tn7 DDE FP 14*, Cardio protect 5, MT1-MMP act inh 17, Tn6 DDE FP 2, DAGLB inhibitor -1, Tn7 DDE conf -5 and DDE Tn7 FP ctr -14.
CC1=NCCc2c1[nH]c1cc(O)ccc21 was read as Tn7 DDE FP 76*, Cardio protect 12, MT1-MMP act inh -50, H9c2 TAG inh -39, Tn6 DDE FP 1, DAGLB inhibitor -55, Tn7 DDE conf 35* and DDE Tn7 FP ctr -3.
`N#CC1c2ccccc2-n2nncc2CN1C(=O)c1cccnc1` (centres undefined) gave Tn7 DDE FP -8 and Tn6 DDE FP -2.
For CCOc1ccc2nc(N=Nc3c(O)[nH]c(=S)[nH]c3=O)sc2c1 the results were Tn7 DDE FP -4, Cardio protect -3, MT1-MMP act inh 59*, H9c2 TAG inh 7, Tn6 DDE FP -1, DAGLB inhibitor 18 and MT1-MMP act val 35.
CC(=O)N1c2ccccc2C(c2ccccc2)=NCC1C(=O)NCc1ccccc1 (centres undefined) was read as Tn7 DDE FP -10 and Tn6 DDE FP 3.
`COc1cccc(-n2c(/C=C/c3ccccn3)nc3ccccc3c2=O)c1` gave Tn7 DDE FP 0, Cardio protect 17, MT1-MMP act inh 0, Tn6 DDE FP 1 and DAGLB inhibitor 1.
Screening CCOC(=O)C1CCCN(c2ccc([N+](=O)[O-])c3nonc23)C1 (centres undefined) returned Tn7 DDE FP 20*, Cardio protect -26, MT1-MMP act inh -37, H9c2 TAG inh -46, Tn6 DDE FP active, DAGLB inhibitor -110, Tn7 DDE conf -13, DDE Tn7 FP ctr 93*, Tn6 DDE ctr -13 and Tn6 DDE conf 93*.
For CCCCC12CNCC(C)(CNC1)C2=O the results were Tn7 DDE FP 17*, Cardio protect -4, MT1-MMP act inh 1, Tn6 DDE FP -3, DAGLB inhibitor 3, Tn7 DDE conf -8 and DDE Tn7 FP ctr -13.
Screening CS(=O)(=O)N1Cc2cc(Br)ccc2-n2nncc2C1 returned Tn7 DDE FP -6 and Tn6 DDE FP -4.
Screening CCCCOc1nc2ccccc2c(=O)n1-c1ccccc1 returned Tn7 DDE FP 15*, Cardio protect -2, MT1-MMP act inh -2, Tn6 DDE FP 4, DAGLB inhibitor -12, Tn7 DDE conf 6 and DDE Tn7 FP ctr -3.
Screening COc1ccccc1-n1c(-c2ccccc2Cl)nc2ccccc2c1=O returned Tn7 DDE FP 16*, Cardio protect 0, MT1-MMP act inh -7, Tn6 DDE FP -1, DAGLB inhibitor 0, Tn7 DDE conf 7 and DDE Tn7 FP ctr 8.
COc1ccc2[nH]c(C)c(CCNCc3cccnc3)c2c1 was read as Tn7 DDE FP 18*, Cardio protect 4, MT1-MMP act inh -4, H9c2 TAG inh 4, Tn6 DDE FP 6, DAGLB inhibitor -3, Tn7 DDE conf 6 and DDE Tn7 FP ctr -3.
CCOC(=O)[C@]12Cc3c(cc(OC)c(OC)c3OC)[C@H]1N(C)C(=O)c1cc(OC)ccc12 was read as Tn7 DDE FP 15*, MT1-MMP act inh -6, Tn6 DDE FP 2, Tn7 DDE conf 11 and DDE Tn7 FP ctr 6.
CN(C)c1ccc(/C=C/C=C/c2sc3ccccc3[n+]2C)cc1 was read as Tn7 DDE FP -4, Cardio protect -10, MT1-MMP act inh 29, H9c2 TAG inh -2, Tn6 DDE FP 14 and DAGLB inhibitor 4.
Screening CN1c2ccc(Br)cc2[C@H]2NCC[C@H]2[C@H]1CO returned Tn7 DDE FP 5 and Tn6 DDE FP 6.
Screening N#CCC[C@H]1CC[C@]2(CCCN(Cc3ccccn3)C2)O1 returned Tn7 DDE FP 1 and Tn6 DDE FP 3.
